One experiment concerns aldolase in BT-549 cells. Briefly: Aldolase activity assay. The class given is cell-based, human. The conditions noted are these: 24 hr treatment. A digest of the protocol:
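Cells (1×10^6 for MDA231) were exposed to test compound for 24 h. Aldolase or GAPDH activity was then measured with a commercial kit following the maker's protocol. Values were normalized to protein concentration and expressed as fold change relative to DMSO.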

A further experiment has as its system MDA231 cells. Kind of experiment: Extracellular flux assay, ECAR. The class given is cell-based, human. The conditions noted are these: 2 µM, 24 hrs. Put shortly: (§1)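 Seahorse XF96: cells were seeded for 24 h, then treated for a further 24 h. One hour before the run they were changed to XF Base medium, pH 7.4, with 1 mM L-glutamine. ECAR was read three times at baseline and three times after each sequential injection of glucose (10 mM), oligomycin (1 µM) and 2-DG (50 mM). Readings were protein-normalized, baseline-subtracted and expressed as fold change versus DMSO.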

A further experiment concerns BT-549 cells. Kind of experiment: Extracellular flux assay, ECAR. The class given is cell-based, human. The conditions noted are these: 2 µM, 24 hrs. Put shortly: as §1
Experiment [1] has as its system glucose transporter 1, hexokinase II. Conditions: cited from earlier work.
In experiment [2] the test system is MDA231 BAX/BAK knockdown (siRNA) cells. Briefly: Drug screen and low-throughput cell viability. The experiment is classed as cell-based, human. Conditions: 48 hr treatment, CellTiter-Glo % survival, BAX/BAK KD versus control. (In general: In ATP-based viability assays light output follows the ATP content of the culture.)
The target in a further experiment is HDAC1 (Homo sapiens, UniProt Q13547). Briefly: HDAC inhibitory assay. The experiment is classed as biochemical.
A further experiment deals with T1, HDAC7 (Homo sapiens, UniProt Q8WUI4).
T1 sequence (Q8WUI4 1-952): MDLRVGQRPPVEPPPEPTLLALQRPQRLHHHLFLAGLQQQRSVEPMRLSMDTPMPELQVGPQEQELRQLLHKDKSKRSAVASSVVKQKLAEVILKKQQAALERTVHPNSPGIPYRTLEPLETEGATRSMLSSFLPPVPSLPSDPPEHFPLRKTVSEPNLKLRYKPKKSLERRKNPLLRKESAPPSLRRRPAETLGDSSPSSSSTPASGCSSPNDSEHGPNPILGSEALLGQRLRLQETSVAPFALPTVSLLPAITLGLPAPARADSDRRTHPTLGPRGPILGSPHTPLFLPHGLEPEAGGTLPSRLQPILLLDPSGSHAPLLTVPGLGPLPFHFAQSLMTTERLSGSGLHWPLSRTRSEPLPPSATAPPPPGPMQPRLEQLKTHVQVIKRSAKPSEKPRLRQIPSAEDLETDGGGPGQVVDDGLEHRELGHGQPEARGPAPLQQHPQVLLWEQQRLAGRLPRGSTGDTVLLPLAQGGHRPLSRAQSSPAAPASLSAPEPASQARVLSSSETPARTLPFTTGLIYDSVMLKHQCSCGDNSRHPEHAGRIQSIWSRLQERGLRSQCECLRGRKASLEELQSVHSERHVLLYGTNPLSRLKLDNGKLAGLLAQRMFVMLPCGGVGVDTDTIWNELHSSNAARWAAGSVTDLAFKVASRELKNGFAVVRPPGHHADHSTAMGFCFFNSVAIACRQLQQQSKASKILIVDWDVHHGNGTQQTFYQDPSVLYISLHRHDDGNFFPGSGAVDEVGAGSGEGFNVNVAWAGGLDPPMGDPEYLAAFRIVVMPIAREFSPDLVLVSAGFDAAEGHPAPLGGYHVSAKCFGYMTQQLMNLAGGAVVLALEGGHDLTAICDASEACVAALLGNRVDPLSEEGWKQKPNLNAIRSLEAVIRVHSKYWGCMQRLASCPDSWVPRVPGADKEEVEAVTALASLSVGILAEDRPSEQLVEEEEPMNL
Briefly: HDAC inhibitory assay. The class given is biochemical.

The next experiment has as its target T2, HDAC6 (Homo sapiens, UniProt Q9UBN7).
T2 sequence (Q9UBN7 1-1215): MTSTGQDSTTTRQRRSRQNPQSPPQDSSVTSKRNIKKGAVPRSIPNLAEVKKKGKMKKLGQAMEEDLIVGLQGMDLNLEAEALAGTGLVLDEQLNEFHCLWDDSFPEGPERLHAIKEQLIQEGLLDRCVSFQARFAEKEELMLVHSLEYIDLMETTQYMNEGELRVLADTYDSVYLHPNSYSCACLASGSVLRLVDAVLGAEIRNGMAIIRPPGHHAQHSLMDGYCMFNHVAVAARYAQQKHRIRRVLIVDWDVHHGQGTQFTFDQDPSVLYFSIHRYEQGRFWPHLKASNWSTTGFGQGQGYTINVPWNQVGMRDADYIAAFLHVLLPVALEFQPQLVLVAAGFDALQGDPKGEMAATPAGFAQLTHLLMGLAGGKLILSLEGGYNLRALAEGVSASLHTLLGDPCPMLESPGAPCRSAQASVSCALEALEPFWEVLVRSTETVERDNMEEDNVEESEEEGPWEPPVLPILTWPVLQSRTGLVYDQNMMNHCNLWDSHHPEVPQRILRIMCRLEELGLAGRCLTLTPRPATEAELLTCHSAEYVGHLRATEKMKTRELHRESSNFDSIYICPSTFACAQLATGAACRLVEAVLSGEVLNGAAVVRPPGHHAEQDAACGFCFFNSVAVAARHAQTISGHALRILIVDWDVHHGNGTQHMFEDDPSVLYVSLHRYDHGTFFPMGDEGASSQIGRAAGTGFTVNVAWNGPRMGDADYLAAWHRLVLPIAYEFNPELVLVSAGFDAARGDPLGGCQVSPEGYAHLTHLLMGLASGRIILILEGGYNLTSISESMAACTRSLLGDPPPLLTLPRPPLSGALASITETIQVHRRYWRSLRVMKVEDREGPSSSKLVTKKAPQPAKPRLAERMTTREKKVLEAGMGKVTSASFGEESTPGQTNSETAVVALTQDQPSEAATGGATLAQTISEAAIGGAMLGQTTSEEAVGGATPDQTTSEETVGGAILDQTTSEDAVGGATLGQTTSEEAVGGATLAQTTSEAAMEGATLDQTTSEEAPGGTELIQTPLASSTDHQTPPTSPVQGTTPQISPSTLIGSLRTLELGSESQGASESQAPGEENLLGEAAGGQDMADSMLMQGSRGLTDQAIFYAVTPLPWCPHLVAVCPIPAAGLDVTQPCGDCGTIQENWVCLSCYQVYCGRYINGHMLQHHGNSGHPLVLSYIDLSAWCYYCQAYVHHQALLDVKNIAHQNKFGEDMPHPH
Briefly: HDAC inhibitory assay. The experiment is classed as biochemical.

A further experiment addresses T3, HDAC8 (Homo sapiens, UniProt Q9BY41).
T3 sequence (Q9BY41 1-377): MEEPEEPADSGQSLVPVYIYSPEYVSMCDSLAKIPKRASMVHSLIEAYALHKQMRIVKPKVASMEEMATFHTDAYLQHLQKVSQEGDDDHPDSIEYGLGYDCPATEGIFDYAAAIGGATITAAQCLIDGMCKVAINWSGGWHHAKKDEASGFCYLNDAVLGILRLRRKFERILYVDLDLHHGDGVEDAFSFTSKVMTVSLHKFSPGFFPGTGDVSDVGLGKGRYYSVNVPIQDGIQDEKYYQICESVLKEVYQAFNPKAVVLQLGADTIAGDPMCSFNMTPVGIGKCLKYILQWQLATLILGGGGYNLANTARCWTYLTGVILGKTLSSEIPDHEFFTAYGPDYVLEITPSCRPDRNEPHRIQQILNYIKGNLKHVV
Briefly: HDAC inhibitory assay. The class given is biochemical.

Sequence of HDAC1 (Q13547 whole entry): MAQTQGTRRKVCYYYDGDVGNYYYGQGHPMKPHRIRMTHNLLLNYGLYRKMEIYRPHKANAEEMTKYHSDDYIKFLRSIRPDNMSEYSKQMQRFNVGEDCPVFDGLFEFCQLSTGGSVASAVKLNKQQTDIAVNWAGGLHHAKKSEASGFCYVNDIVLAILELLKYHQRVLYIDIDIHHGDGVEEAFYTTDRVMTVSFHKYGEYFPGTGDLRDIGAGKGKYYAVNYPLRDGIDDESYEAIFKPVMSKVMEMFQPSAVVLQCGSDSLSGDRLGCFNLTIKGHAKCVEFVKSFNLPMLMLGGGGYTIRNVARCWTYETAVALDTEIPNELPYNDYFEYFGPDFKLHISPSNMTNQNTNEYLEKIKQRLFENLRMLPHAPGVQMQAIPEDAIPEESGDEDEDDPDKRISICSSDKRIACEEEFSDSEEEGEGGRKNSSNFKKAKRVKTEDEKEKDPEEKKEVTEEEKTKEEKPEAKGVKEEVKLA

As to `O=C(CCCCCCNC(=O)c1cnc(N(c2ccccc2)c2ccccc2)nc1)NO` [ACY-1215], in the experiment with aldolase in BT-549 cells, the aldolase enzymatic activity result is “reduced aldolase activity”.
For the compound `O=C(CCCCCCC(=O)Nc1ccc([C@H]2O[C@@H](CSc3nc(-c4ccccc4)c(-c4ccccc4)o3)C[C@@H](c3ccc(CO)cc3)O2)cc1)NO` [tubacin], the “extracellular acidification rate (ECAR)” value in the experiment on MDA231 cells was “reduction”. For the same compound, the “glycolysis and glycolytic capacity (ECAR)” value in the experiment with BT-549 cells is reported as “confirmed all the above results”.
On to `CCCC(CCC)C(=O)O` [valproate], for which, in experiment [1], the “glucose transporter 1” value was “reduction in the glucose transporter 1” and the “hexokinase II activity” value is on record as “reduction in hexokinase II activity”.
Consider `COc1cc([C@@H]2c3cc4c(cc3[C@@H](O[C@@H]3O[C@@H]5CO[C@@H](C)O[C@H]5[C@H](O)[C@H]3O)[C@H]3COC(=O)[C@H]23)OCO4)cc(OC)c1O` [etoposide], for which the “response to apoptosis-inducing agents” value in experiment [2] was “broadly resistant”.
Take `O=C(CCCCCCNC(=O)c1cnc(N(c2ccccc2)c2ccccc2Cl)nc1)NO` [ACY-241]: the “glycolysis and glycolytic capacity (ECAR)” value with BT-549 cells (1 µM) is reported as “confirmed all the above results”.
For `CN(C)CC[C@H](CSc1ccccc1)Nc1ccc(S(=O)(=O)NC(=O)c2ccc(N3CCN(Cc4ccccc4-c4ccc(Cl)cc4)CC3)cc2)cc1[N+](=O)[O-]` [ABT-737], the “response to apoptosis-inducing agents” value in experiment [2] was “broadly resistant”.
For `O=C(CCCCCCC(=O)Nc1ccccc1)NO` [SAHA, suberoylanilide hydroxamic acid], the “inhibition of HDAC activity” value against HDAC1, against HDAC7, against HDAC6 and at HDAC8 was “inhibits the activity” throughout.

The values above are taken from paper PMC7810372 (Science Advances, 2021).
